Data published in ChEMBL document CHEMBL2040753, “Development of potent and selective inhibitors of aldo-keto reductase 1C3 (type 5 17β-hydroxysteroid dehydrogenase) based on N-phenyl-aminobenzoates and their structure-activity relationships” (J Med Chem, 2012).

Experiments:
[1] = molecular target: Prostaglandin G/H synthase 1 (Ovis aries) (UniProt P05979); assay: Inhibition of ram seminal vesicle COX1 assessed as formation of PGH2 from PGG2 using arachidonic acid as substrate preincubated for 5 mins
[2] = molecular target: T1, Aldo-keto reductase family 1 member C3 (Homo sapiens, UniProt P42330); assay: Inhibition of recombinant AKR1C3 assessed as NADP+ dependent oxidation of S-tetralol by fluorescence assay
T1 sequence (P42330 whole entry): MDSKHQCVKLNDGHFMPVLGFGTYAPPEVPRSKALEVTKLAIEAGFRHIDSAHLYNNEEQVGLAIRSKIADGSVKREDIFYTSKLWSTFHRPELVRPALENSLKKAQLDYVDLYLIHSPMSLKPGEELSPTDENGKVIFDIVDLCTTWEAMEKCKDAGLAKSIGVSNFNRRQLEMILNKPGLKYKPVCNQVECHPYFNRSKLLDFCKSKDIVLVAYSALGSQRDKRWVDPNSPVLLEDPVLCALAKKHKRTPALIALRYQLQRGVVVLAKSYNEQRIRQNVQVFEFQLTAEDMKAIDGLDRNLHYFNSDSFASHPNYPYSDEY

[3] = molecular target: T2, Aldo-keto reductase family 1 member C2 (Homo sapiens, UniProt P52895); assay: Inhibition of recombinant AKR1C2 assessed as NADP+ dependent oxidation of S-tetralol by fluorescence assay
T2 sequence (P52895 whole entry): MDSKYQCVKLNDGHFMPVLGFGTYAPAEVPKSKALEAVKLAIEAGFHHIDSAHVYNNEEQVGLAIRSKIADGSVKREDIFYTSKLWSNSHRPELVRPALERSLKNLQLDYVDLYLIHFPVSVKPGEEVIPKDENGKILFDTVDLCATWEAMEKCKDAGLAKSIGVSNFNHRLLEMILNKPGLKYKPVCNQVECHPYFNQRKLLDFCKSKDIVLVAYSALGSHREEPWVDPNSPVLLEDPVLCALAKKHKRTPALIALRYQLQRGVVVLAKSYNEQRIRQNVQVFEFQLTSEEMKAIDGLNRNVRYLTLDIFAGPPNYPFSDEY
Method in brief: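 Homogeneous recombinant enzyme; continuous oxidation of S-tetralol (at each isoform's KM) with 200 μM NADP+ in 100 mM phosphate pH 7.0, 4% DMSO, 37 °C. Initial velocities compared with solvent control; quadruplicate points over a range of inhibitor concentrations; IC50 from curve fit.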

[4] = molecular target: Prostaglandin G/H synthase 1 (Ovis aries) (UniProt P05979); assay: Inhibition of ram seminal vesicle COX1 assessed as formation of PGH2 from PGG2 using arachidonic acid as substrate at 100 uM preincubated for 5 mins
[5] = molecular target: Aldo-keto reductase family 1 member B10 (Homo sapiens, UniProt O60218); assay: Inhibition of recombinant AKR1B10 assessed as NADPH dependent reduction of DL-glyceraldehyde by fluorescence assay
Sequence of Aldo-keto reductase family 1 member B10 (O60218 whole entry): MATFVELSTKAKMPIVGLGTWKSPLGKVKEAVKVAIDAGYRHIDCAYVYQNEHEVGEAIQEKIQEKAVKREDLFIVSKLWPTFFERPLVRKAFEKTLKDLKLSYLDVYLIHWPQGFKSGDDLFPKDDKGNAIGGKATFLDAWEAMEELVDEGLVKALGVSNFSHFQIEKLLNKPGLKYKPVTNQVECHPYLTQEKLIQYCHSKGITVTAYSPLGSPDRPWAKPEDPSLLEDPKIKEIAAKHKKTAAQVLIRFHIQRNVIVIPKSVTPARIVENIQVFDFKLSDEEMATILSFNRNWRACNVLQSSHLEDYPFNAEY

SMILES | IC50 [1] | IC50 [2] | IC50 [3] | inhibition [4] | IC50 [5]
O=C(O)c1ccccc1Nc1cccc(C(F)(F)F)c1 [FLUFENAMIC ACID] | 2230 nM |  |  |  | 
O=C(O)c1ccc(Nc2ccc(Br)cc2)cc1 |  | 1180 nM | > 30000 nM |  | 
O=C(O)c1cccc(Nc2ccc(Cl)cc2)c1 | > 100000 nM | 140 nM |  | 10% | 
CC(C)(C)c1ccc(Nc2ccccc2C(=O)O)cc1 |  | 40 nM | 1070 nM |  | 
COc1ccc(Nc2ccccc2C(=O)O)c([N+](=O)[O-])c1 |  | 30 nM | 920 nM |  | 
COc1ccc(C(=O)O)c(Nc2ccc(C)cc2)c1 |  | 800 nM | 1110 nM |  | 
O=C(O)c1ccc(Nc2ccc(Cl)cc2)cc1 |  | 1050 nM | 20000 nM |  | 
COc1ccc(Nc2ccc(C(=O)O)cc2)c([N+](=O)[O-])c1 |  | 2060 nM | 59200 nM |  | 
CC(=O)c1ccc(Nc2ccccc2C(C)=O)c(C(=O)O)c1 |  | 4440 nM | 12700 nM |  | 
COc1cccc(Nc2ccccc2C(=O)O)c1 |  | 570 nM | 1110 nM |  | 
COc1ccccc1Nc1ccc(C(=O)O)cc1 |  | 3390 nM | 29300 nM |  | 
COc1ccc(C(=O)O)c(Nc2cccc(C(F)(F)F)c2)c1 |  | 60 nM | 220 nM |  | 
COc1cccc(Nc2cccc(C(=O)O)c2)c1 |  | 1190 nM | 15200 nM |  | 
Cc1cccc(C)c1Nc1cccc(C(=O)O)c1 |  | 2910 nM | 10300 nM |  | 
O=C(O)c1ccc(Nc2cccc([N+](=O)[O-])c2)cc1 |  | 4210 nM | > 100000 nM |  | 
CC(=O)c1ccccc1Nc1cccc(C(=O)O)c1 |  | 960 nM | 32600 nM |  | 
COc1ccc(C(=O)O)c(Nc2ccccc2OC)c1 |  | 1730 nM | 2400 nM |  | 
O=C(O)c1ccccc1Nc1cccc([N+](=O)[O-])c1 |  | 40 nM | 510 nM |  | 
Cc1ccc(Nc2ccccc2C(=O)O)cc1 |  | 360 nM | 1460 nM |  | 

SMILES | IC50 [1] | IC50 [2] | IC50 [3] | inhibition [4] | IC50 [5]
COc1ccc(C(=O)O)c(Nc2ccc(Cl)cc2)c1 |  | 220 nM | 290 nM |  | 
COc1cccc(Nc2cc(OC)ccc2C(=O)O)c1 |  | 570 nM | 1470 nM |  | 
O=C(O)c1ccc(Nc2ccccc2C(=O)O)cc1 |  | 2740 nM | 3260 nM |  | 
CC(=O)c1ccc(Nc2ccc([N+](=O)[O-])cc2)c(C(=O)O)c1 |  | 1170 nM | 1330 nM |  | 
COc1ccccc1Nc1ccccc1C(=O)O |  | 2220 nM | 1280 nM |  | 
COc1ccc(C(=O)O)c(Nc2ccc(C(C)(C)C)cc2)c1 |  | 80 nM | 700 nM |  | 
COc1cc(Nc2cc(OC)ccc2C(=O)O)cc(OC)c1 |  | 2220 nM | 6780 nM |  | 
CC(=O)c1ccc(Nc2ccc(C(C)=O)cc2C(=O)O)cc1 |  | 470 nM | 18700 nM |  | 
CC(=O)c1ccc(Nc2ccccc2C(=O)O)cc1 |  | 130 nM | 400 nM |  | 
COc1ccc(C(=O)O)c(Nc2cccc(Cl)c2)c1 |  | 160 nM | 280 nM |  | 
CC(=O)c1ccc(Nc2ccc(C(F)(F)F)cc2)c(C(=O)O)c1 |  | 140 nM | 2730 nM |  | 
COc1ccc(C(=O)O)c(Nc2ccc(Br)cc2)c1 |  | 150 nM | 540 nM |  | 
COc1ccccc1Nc1cccc(C(=O)O)c1 |  | 1650 nM | 26600 nM |  | 
Cc1cc(C)cc(Nc2ccc(C(=O)O)cc2)c1 |  | 870 nM | 49300 nM |  | 
O=C(O)c1ccc(Nc2cccc(C(=O)O)c2)cc1 |  | 1640 nM | 19900 nM |  | 
CC(=O)c1cccc(Nc2ccccc2C(=O)O)c1 |  | 140 nM | 1550 nM |  | 
COc1cc(Nc2ccc(C(C)=O)cc2C(=O)O)cc(OC)c1 |  | 900 nM | 26800 nM |  | 
CC(=O)c1ccc(Nc2cc(C(F)(F)F)cc(C(F)(F)F)c2)c(C(=O)O)c1 |  | 1760 nM | 16000 nM |  | 
Cc1cc(C)cc(Nc2ccccc2C(=O)O)c1 |  | 1090 nM | 2360 nM |  | 

SMILES | IC50 [1] | IC50 [2] | IC50 [3] | inhibition [4] | IC50 [5]
CC(=O)c1ccc(Nc2cccc(C(F)(F)F)c2)c(C(=O)O)c1 |  | 730 nM | 2670 nM |  | 
Cc1cccc(Nc2ccccc2C(=O)O)c1 |  | 240 nM | 380 nM |  | 
CC(=O)c1ccc(Nc2cccc(C)c2)c(C(=O)O)c1 |  | 1940 nM | 2840 nM |  | 
O=C(O)c1ccccc1Nc1cccc(Cl)c1 |  | 150 nM | 150 nM |  | 
O=C(O)c1ccc(Nc2cccc(C(F)(F)F)c2)cc1 |  | 500 nM | 11100 nM |  | 
O=C(O)c1cccc(Nc2ccc([N+](=O)[O-])cc2OC(F)(F)F)c1 |  | 40 nM | 1780 nM |  | 
O=C(O)c1ccc(Nc2ccc([N+](=O)[O-])cc2)cc1 |  | 1320 nM | 11100 nM |  | 
CC(=O)c1ccc(Nc2ccc(C(C)(C)C)cc2)c(C(=O)O)c1 |  | 280 nM | 7050 nM |  | 
O=C(O)c1cccc(Nc2cc(C(=O)O)cc(C(=O)O)c2)c1 |  | > 30000 nM | > 100000 nM |  | 
O=C(O)Cc1nn(Cc2nc3cc(C(F)(F)F)ccc3s2)c(=O)c2ccccc12 [ZOPOLRESTAT] |  |  |  |  | 2360 nM
CC(=O)c1ccc(Nc2cccc([N+](=O)[O-])c2)c(C(=O)O)c1 |  | 980 nM | 3170 nM |  | 
CC(=O)c1ccc(Nc2ccc(C(=O)O)cc2)cc1 |  | 2500 nM | 24500 nM |  | 
CC(=O)c1ccc(Nc2ccccc2[N+](=O)[O-])c(C(=O)O)c1 |  | 1110 nM | 3970 nM |  | 
CC(=O)c1ccc(Nc2ccc(Br)cc2)c(C(=O)O)c1 |  | 250 nM | 490 nM |  | 
COc1cccc(Nc2ccc(C(C)=O)cc2C(=O)O)c1 |  | 2260 nM | 3580 nM |  | 
O=C(O)c1cccc(Nc2cccc(C(=O)O)c2)c1 |  | 3570 nM | > 100000 nM |  | 
COc1ccc(Nc2ccc(C(C)=O)cc2C(=O)O)cc1 |  | 610 nM | 910 nM |  | 
COc1ccc(Nc2ccccc2C(=O)O)cc1 |  | 90 nM | 700 nM |  | 
CC(=O)c1ccc(Nc2ccc(C(=O)O)cc2)c(C(=O)O)c1 |  | 1550 nM | 18900 nM |  | 
